Pyk2 oligo antag = Pyk2 (human) oligomerization antagonism. 99,000 tested, 0.83% active. Q14289. z-score (the deposit names both 25 µM and 10 µM). Q293 cells, Pyk2 FERM NanoBiT luminescence; stronger effect = lower value;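 active = Z-score of -3 or lower, scaled per plate to the spread of control and sample wells; inactive = z-score above -3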;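 also: negative z-score means lost luminescence so less FERM oligomerization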
Target sequence (Q14289 whole entry, looked up): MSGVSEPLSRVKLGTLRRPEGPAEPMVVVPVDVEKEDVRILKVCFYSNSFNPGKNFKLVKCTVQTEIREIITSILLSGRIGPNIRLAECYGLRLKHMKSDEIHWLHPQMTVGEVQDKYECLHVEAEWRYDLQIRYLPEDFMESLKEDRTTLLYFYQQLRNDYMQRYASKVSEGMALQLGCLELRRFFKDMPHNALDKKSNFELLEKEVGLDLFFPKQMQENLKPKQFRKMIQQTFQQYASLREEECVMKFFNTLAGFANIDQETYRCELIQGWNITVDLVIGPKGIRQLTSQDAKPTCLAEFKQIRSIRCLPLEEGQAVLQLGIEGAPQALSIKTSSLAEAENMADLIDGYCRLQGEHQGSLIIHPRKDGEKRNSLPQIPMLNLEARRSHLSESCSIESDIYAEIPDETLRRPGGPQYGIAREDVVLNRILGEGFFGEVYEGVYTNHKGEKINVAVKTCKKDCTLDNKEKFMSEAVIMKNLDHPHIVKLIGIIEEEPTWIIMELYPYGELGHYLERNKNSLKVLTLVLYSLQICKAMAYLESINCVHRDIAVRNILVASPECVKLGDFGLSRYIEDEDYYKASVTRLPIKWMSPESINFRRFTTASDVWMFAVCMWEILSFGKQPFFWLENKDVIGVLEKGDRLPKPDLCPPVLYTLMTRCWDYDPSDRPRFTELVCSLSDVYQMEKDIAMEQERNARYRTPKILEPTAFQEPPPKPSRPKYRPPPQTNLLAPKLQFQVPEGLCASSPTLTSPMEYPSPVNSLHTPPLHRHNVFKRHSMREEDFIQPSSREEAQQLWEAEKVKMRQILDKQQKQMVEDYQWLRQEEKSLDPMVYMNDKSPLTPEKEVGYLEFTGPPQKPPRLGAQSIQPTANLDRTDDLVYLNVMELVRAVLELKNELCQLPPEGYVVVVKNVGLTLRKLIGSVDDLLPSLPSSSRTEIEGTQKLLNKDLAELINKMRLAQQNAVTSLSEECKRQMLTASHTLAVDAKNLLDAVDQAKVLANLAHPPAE
FAK inh = inhibitors of human focal adhesion kinase; Q05397; biochemical FAK kinase activity assay; inhibition, %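 (tested at 7 µM)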; 97,000 tested, 0.84% active; in the data active = inhibition above about 19%;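 also: 0% = DMSO and 100% = reference compound high control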
Rev-RRE block = disrupts HIV-1 Rev binding to RRE RNA | P05866 | Rev peptide-RRE RNA binding, FRET | inhibition, % at 8 µM | 97,000 tested, 0.79% active;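 active = inhibition above the screen-wide mean plus 3 SD, cut at about 35% in these data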;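 also: 0% = median DMSO wells and 100% = median Neomycin B control wells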
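assay system = Cy5-tagged RRE RNA duplex with fluorescein-tagged Rev peptide | incubation = 5 + 15 min at 25 °C | also added = labelled Rev peptide | measure = % inhibition of FRET ratio versus controls | benchmarks = DMSO wells as 0% and neomycin B wells as 100% inhibition | measured by = FRET fluorescence readout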
Cav32 inh = human Cav3.2 channel inhibition, primary screen. 100,000 tested, 4% active. Cav3.2-expressing cells, Fluo-4 calcium fluorescence FDSS; stronger effect = lower value. B-score at 10 µM. O95180;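 active = single-dose well whose peak fluorescence ratio is a statistical outlier from its plate by either plate-standardised score or position-corrected B-score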
Plk1 PBD FP = Plk1 (human) PBD binding inhibition. 97,000 tested, 0.13% active. Plk1 PBD phosphopeptide binding, fluorescence polarization. P53350. inhibition, %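 (tested at about 20 µM)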; in the data active = inhibition above about 34%, passing the limit was not always enough
PLK1 kinase inh = PLK1 (human) kinase inhibition; recombinant PLK1 kinase, TR-FRET peptide phosphorylation; P53350; 97,000 tested, 0.53% active; AID 619; inhibition, % at 10 µM;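 active = inhibition of 50% or more in the single-concentration screen; inactive = inhibition below 50%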;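 also: 0% = DMSO max control and 100% = H-89 dihydrochloride min control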
Starred values were filed as active, the others as inactive; . = no result shown; [ ] = another dose, or the depositor's remark. Most compounds without a hit are left out; they make up all but 5.8% or so of the library.

SMILES | Pyk2 oligo antag | FAK inh | Rev-RRE block | Cav32 inh | Plk1 PBD FP | PLK1 kinase inh
Cc1ccc(Cn2c(C(C)Nc3nc(-c4ccc(Cl)c([N+](=O)[O-])c4)cs3)nc3cc(C(F)(F)F)ccc32)cc1 (stereo unspecified) | . | . | . | 0.516 | . | .
C=CCn1c(CSCc2ccc(C)cc2)nnc1SCC(=O)NCc1ccccc1 | -0.05 | 0.6 | 1.9 | -3.6* | -16.1 | -11.7
CCCC(=O)c1cc(F)c(N2CCOCC2)cc1C | 3.05 | 0.2 | 0.0 | -0.17 | -2.3 | -12.7
COc1ccc([N+](=O)[O-])cc1C1NN=C(c2ccccc2O)S1 (stereo unspecified) | 0.88 | 12.1 | 8.6 | -3.68* | 9.9 | -15.2
Cc1cccc(-n2nnnc2SCC(=O)c2cc(C)n(CC3CCCO3)c2C)c1 (stereo unspecified) | -0.94 | . | . | -5.43* | . | .
c1ccc(-n2nnnc2-n2cnc3ccccc32)cc1 | -0.61 | 0.3 | 4.4 | -0.891 | 8.4 | -16.5
c1ccc(Cn2cc(CNc3ccccc3)nn2)cc1 | . | . | . | -0.605 | . | .
O=C(Nc1cccc(C(F)(F)F)c1)c1cc(S(=O)(=O)N2CCCCC2)ccc1N1CCOCC1 | -0.19 | . | . | . | . | .
Cc1c(C(=O)NCc2ccc3c(c2)OCO3)oc2ccccc12 | -0.39 | 3.3 | 9.8 | -5.64* | -4.2 | -8.7
Cc1noc(C)c1S(=O)(=O)N(CCc1ccccc1)Cc1ccccc1 | 1 | -2.4 | 14.2 | -4.69* | 10.7 | -18.1
Cc1ccc(-c2nnn(CC(=O)N(c3ccc(F)cc3)C(C(=O)NC3CCCC3)c3ccco3)n2)o1 (stereo unspecified) | -0.01 | . | . | 0.04 | . | .
O=c1c2ccccc2nc(SCc2cn3ccsc3n2)n1-c1ccccc1 | -2.04 | -0.9 | 5.8 | . | 14.8 | 8.9
CCCc1cc(C(=O)NNC(=S)NCc2ccccc2)cs1 | 2.26 | 3.5 | 7.0 | -7.29* | -4.9 | -11.4
CC(=O)Nc1ccc(S(=O)(=O)N2CCN(c3nc(NC4CCCC4)c4ccccc4n3)CC2)cc1 | -3.01* | -2.7 | 12.4 | 0.0656 | -24.7 | -10.6
Cc1cccc(Nc2ncnc3nc[nH]c23)c1C | . | -2.0 | 5.4 | 0.0671 | -41.5 | 56.0*
O=C(N/N=C/C=C/c1ccccc1)c1cccc(Br)c1 | 0.07 | -1.3 | 7.5 | -1.24 | 0.2 | -7.1
CC1(C(=O)O)CCC(C(=O)Nc2ccc(S(N)(=O)=O)cc2)C1(C)C (stereo unspecified) | 0.24 | 11.1 | 4.2 | -0.666 | 0.8 | -18.1
COC(=O)C1=C(C)OC(N)=C(C#N)C1c1cccnc1 (stereo unspecified) | 0.22 | -1.1 | 5.9 | -0.349 | 4.5 | -9.4
CCOC(=O)CN1C=C(c2ccc3ccccc3n2)C(C[N+](=O)[O-])c2ccccc21 (stereo unspecified) | -0.47 | -1.2 | 93.6*[fluorescence artefact?] | -4.89* | -19.6 | -19.2
O=C(Nc1ccccc1Cl)c1ccc(S(=O)(=O)N2CCOCC2)cc1 | . | -2.0 | 1.3 | -0.23 | -6.8 | 68.3*
COc1ccc(Cl)cc1CN1CCN(c2nc(C)cc(C)c2C#N)CC1 | -1.74 | 1.0 | 39.7* | -0.218 | 26.0 | 61.9*
Cc1ccc(C(C(=O)NC2CCCCC2)N(Cc2ccco2)C(=O)Cc2c[nH]c3ccccc23)o1 (stereo unspecified) | 1.12 | 4.9 | -3.4 | -10* | -8.9 | -9.4
O=c1ccccn1Cc1c(F)cccc1Cl | 0.66 | -3.5 | 9.5 | 0.844 | -12.6 | -5.3
Cc1cc(C(=O)CSc2nc3ccccc3o2)c(C)n1CC1CCCO1 (stereo unspecified) | 0.31 | -0.1 | 1.9 | -0.578 | 0.0 | -10.6
CCNc1ccc(Br)cc(C(=O)/C=C/c2c(Cl)cccc2Cl)c1=O | 0.22 | 1.7 | 88.7*[fluorescence artefact?] | -1.09 | -13.9 | -4.9
SMILES | Pyk2 oligo antag | FAK inh | Rev-RRE block | Cav32 inh | Plk1 PBD FP | PLK1 kinase inh
Cc1cccn2c(NC(=O)c3cccs3)c(-c3ccccc3)nc12 | -0.61 | . | . | . | . | .
O=c1[nH]c(CN2CCCCC2)nc2c1C1(CCCC1)Cc1ccccc1-2 | . | 1.6 | 3.8 | . | -13.9 | -9.3
N#Cc1nc(COc2ccc(Cl)cc2)oc1N1CCCCCC1 | -1.79 | 3.0 | 20.4 | -5.02* | -15.7 | -8.7
COc1ccc2[nH]c(=O)c(C(c3nnnn3C3CCCC3)N3CCN(Cc4ccc5c(c4)OCO5)CC3)cc2c1 (stereo unspecified) | 0 | 2.0 | 7.7 | -1.52 | -5.5 | 5.0
CCCC(=O)N1CCN(c2nc(CC(C)C)c3c(c2C#N)CCC3)CC1 | -0.1 | 2.8 | 2.4 | -5.51* | 1.1 | -18.5
N#C/C(=C\N1CCOCC1)c1ccccc1 | -0.35 | -0.1 | 1.5 | 1.77 | -14.8 | -4.2
O=C1CN(C(=O)c2ccc(Br)o2)C(c2ccccc2)c2cc(Cl)ccc2N1 (stereo unspecified) | . | 1.9 | 5.4 | -4.46* | -34.6 | -15.8
O=C(O)c1ccccc1SC1CC(=O)N(C2CCCCC2)C1=O (stereo unspecified) | . | 0.3 | 2.1 | . | -4.9 | 69.2*
NC(=O)c1cc2ccc(O)cc2oc1=NCc1ccccc1 | -1.14 | . | . | -7.65* | . | .
CCOC(=O)CSc1nnc([C@H](Cc2ccccc2)NC(=O)OC(C)(C)C)o1 | -0.42 | -3.2 | -0.8 | -0.562 | -3.5 | -15.3
CCOC(=O)c1c(CN2CCC(C)CC2)oc2ccc(OC)cc12 | -0.91 | 6.4 | 13.5 | -4.16* | 4.3 | -9.4
Cc1ccc(/C=N/NC(=O)CSc2nc3ccccc3n2C)s1 | -1.81 | -4.0 | -0.8 | -1.55 | -29.9 | -13.7
CNC(=O)c1[nH]cnc1C(=O)N[C@@H](C)C(=O)OC(C)(C)C | . | . | . | 1.03 | . | .
O=C(CN1CCOCC1)Nc1nc(-c2ccc3c(c2)CCN3S(=O)(=O)c2ccccc2)cs1 | -3.04* | 4.8 | 3.1 | 0.00221 | -15.5 | -6.2
Cc1cccc(OCc2nc(C#N)c(N3CC(C)CC(C)C3)o2)c1 (stereo unspecified) | . | 4.3 | 12.6 | -7.34* | 8.9 | 60.7*
CCC(C)(C)NC(=O)C(c1ccc(F)cc1)N(Cc1ccco1)C(=O)CCC(=O)Nc1ccccn1 (stereo unspecified) | -0.32 | . | . | -8.77* | . | .
Nc1nn(S(=O)(=O)c2cccc3nsnc23)cc1-c1ccc(Br)cc1 | -0.67 | 12.3 | 2.2 | -5.92* | -15.9 | 11.4
O=C(CCc1nc(-c2ccccc2F)no1)NCCc1ccccc1Cl | 1.33 | 0.6 | 10.2 | -7.78* | 12.4 | -13.1
COc1cc(OC)nc(Oc2ccccc2C(=O)Oc2cccc(C)c2)n1 | -2.71 | -2.8 | 8.0 | -1.81 | 5.2 | -12.4
CSc1nsc(/C=C/Nc2ccc(Cl)cc2)c1C#N | 0.89 | 5.1 | 42.2* | -0.422 | 6.0 | 1.8
CCN1CCN(Cc2nc3c(c(=O)n(C)c(=O)n3C)n2C(C)C(C)=O)CC1 (stereo unspecified) | 0.2 | -7.6 | 2.5 | 0.0926 | -2.8 | 2.1
COC(=O)c1ccccc1NC(=O)c1cc(-c2ccc(OC)c(OC)c2)on1 | . | -1.1 | 9.2 | . | -12.7 | -8.5
N#C/C(=C/c1ccc(N2CCOCC2)o1)c1nc2ccccc2[nH]1 | 1.45 | 4.4 | 135.8*[fluorescence artefact?] | -10.2* | -234.2 | -98.5
CNc1nnc(-c2ccc(N(C)C)cc2)s1 | -0.72 | -0.1 | -0.1 | 0.677 | -14.1 | -17.7
Cc1cc2ncn(C(=O)N3CCCCCC3)c2cc1C | -0.19 | 1.1 | 1.2 | 0.871 | 4.8 | -8.5
COc1cc(OC)c2nc(C)c3c(c2c1)N(c1ccc(O)cc1)CC3 | -1 | 1.1 | 3.9 | . | 11.7 | -6.8

Source: PubChem BioAssay (several laboratories)
